Data reported in ChEMBL document CHEMBL1122347, “synthesis and antihypertensive activity of 2-sulfonamido- and 2-sulfamido-1,3,4,6,7,11b alpha-hexahydro-2H-benzo[a]quinolizines” (1983).
Where “and” joins values, the source holds several entries; their conditions need not be identical. Identical values can stand only once. Calls of active or inactive are those of the source. No cut-off for these calls is given here.

Assays:
[1] = species: Rattus norvegicus; details: 2 mg/kg
[2] = species: Rattus norvegicus; details: Heart, 2 mg/kg
[3] = test system: Rattus norvegicus; test: Antihypertensive activity in DOCA/saline rat dosed at 50 mg/kg, administered perorally expressed as percent fall in blood pressure after 2 h; NS is not significant; type: functional, organism-based; parameters: dose 50 mg/kg
How it was run: (§1)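 Hypertensive rats were kept only if systolic pressure was at least 155 mmHg, in groups of four. They were dosed orally in 0.5% (hydroxypropyl)methylcellulose/0.9% saline vehicle (10 mL/kg), with a vehicle-alone control. Systolic pressure was measured by tail-cuff with a pneumatic pulse transducer in 37 °C housing before dosing and at 2, 6 and 24 h. Heart rate was taken from pulse traces. Means ± SE; ANOVA against control, p > 0.05 nonsignificant.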

[4] = test system: Rattus norvegicus; test: Antihypertensive activity in DOCA/saline rat dosed at 50 mg/kg, administered perorally expressed as percent fall in blood pressure after 6 h; NS is not significant; type: functional, organism-based; parameters: dose 50 mg/kg
How it was run: as §1

[5] = test system: Rattus norvegicus; test: (§2) Antihypertensive activity in DOCA/saline rat dosed at 50 mg/kg, administered perorally expressed as percent rise in heart rate after 2 h; NS is not significant; type: functional, organism-based; parameters: dose 50 mg/kg
How it was run: as §1

[6] = test system: Rattus norvegicus; test: Antihypertensive activity in DOCA/saline rat dosed at 50 mg/kg, administered perorally expressed as percent rise in heart rate after 6 h; NS is not significant; type: functional, organism-based; parameters: dose 50 mg/kg
How it was run: as §1

[7] = test system: Rattus norvegicus; test: Antihypertensive activity in DOCA/saline rat dosed at 50 mg/kg, administered perorally expressed as percent fall in blood pressure after 2 h; type: functional; details: route oral
How it was run: as §1

[8] = test system: Rattus norvegicus; test: Antihypertensive activity in DOCA/saline rat dosed at 50 mg/kg, administered perorally expressed as percent fall in blood pressure after 6 h; type: functional; details: route oral
How it was run: as §1

[9] = test system: Rattus norvegicus; test: Antihypertensive activity in DOCA/saline rat dosed at 50 mg/kg, administered perorally expressed as percent rise in heart rate after 2 h; type: functional; details: route oral
How it was run: as §1

[10] = test system: Rattus norvegicus; test: Antihypertensive activity in DOCA/saline rat dosed at 25 mg/kg, administered perorally expressed as percent fall in blood pressure after 6 h; NS is not significant; type: functional, organism-based; parameters: dose 25 mg/kg
How it was run: as §1

[11] = test system: Rattus norvegicus; test: Antihypertensive activity in DOCA/saline rat dosed at 25 mg/kg, administered perorally expressed as percent fall in blood pressure after 2 h; NS is not significant; type: functional, organism-based; parameters: dose 25 mg/kg
How it was run: as §1

[12] = test system: Rattus norvegicus; test: Antihypertensive activity in DOCA/saline rat dosed at 25 mg/kg, administered perorally expressed as percent rise in heart rate after 2 h; NS is not significant; type: functional, organism-based; parameters: dose 25 mg/kg
How it was run: as §1

[13] = test system: Rattus norvegicus; test: Antihypertensive activity in DOCA/saline rat dosed at 25 mg/kg, administered perorally expressed as percent rise in heart rate after 6 h; NS is not significant; type: functional, organism-based; parameters: dose 25 mg/kg
How it was run: as §1

[14] = test system: Rattus norvegicus; test: Antihypertensive activity in DOCA/saline rat dosed at 50 mg/kg, administered perorally expressed as percent rise in heart rate after 6 h; type: functional; details: route oral
How it was run: as §1

[15] = test system: Rattus norvegicus; test: Antihypertensive activity in DOCA/saline rat dosed at 50 mg/kg, po administered perorally expressed as percent rise in heart rate after 2 h; type: functional
How it was run: as §1

[16] = test system: Rattus norvegicus; test: Antihypertensive activity in DOCA/saline rat dosed at 25 mg/kg, administered perorally expressed as percent fall in blood pressure after 2 h; type: functional; details: route oral
How it was run: as §1

[17] = test system: Rattus norvegicus; test: Antihypertensive activity in DOCA/saline rat dosed at 50 mg/kg, po expressed as percent fall in blood pressure after 2 h; type: functional
How it was run: as §1

[18] = test system: Rattus norvegicus; test: Antihypertensive activity in DOCA/saline rat dosed at 50 mg/kg, po expressed as percent fall in blood pressure after 6 h; NS is not significant; type: functional, organism-based; parameters: dose 50 mg/kg
How it was run: as §1

[19] = test system: Rattus norvegicus; test: Antihypertensive activity in DOCA/saline rat dosed at 50 mg/kg, po expressed as percent rise in heart rate after 6 h; NS is not significant; type: functional, organism-based; parameters: dose 50 mg/kg
How it was run: as §1

[20] = test system: Rattus norvegicus; test: Antihypertensive activity in DOCA/saline rat dosed at 50 mg/kg, po expressed as percent rise in heart rate after 2 h; type: functional
How it was run: as §1

[21] = test system: Rattus norvegicus; test: Antihypertensive activity in DOCA/saline rat dosed at 50 mg/kg administered perorally expressed as percent rise in heart rate after 2 h; NS is not significant; type: functional, organism-based; parameters: dose 50 mg/kg
How it was run: as §1

[22] = test system: Rattus norvegicus; test: Antihypertensive activity in DOCA/saline rat dosed at 50 mg/kg, administered perorally expressed as percent rise in heart rate after 6 h; NS is not significant,; type: functional, organism-based; parameters: dose 50 mg/kg
How it was run: as §1

[23] = test system: Rattus norvegicus; test: Antihypertensive activity in DOCA/saline rat dosed at 10 mg/kg, administered perorally expressed as percent fall in blood pressure after 2 h; type: functional; details: route oral
How it was run: as §1

[24] = test system: Rattus norvegicus; test: Antihypertensive activity in DOCA/saline rat dosed at 10 mg/kg, administered perorally expressed as percent fall in blood pressure after 6 h; NS is not significant; type: functional, organism-based; parameters: dose 10 mg/kg
How it was run: as §1

[25] = test system: Rattus norvegicus; test: Antihypertensive activity in DOCA/saline rat dosed at 25 mg/kg, administered perorally expressed as percent fall in blood pressure after 6 h; type: functional; details: route oral
How it was run: as §1

[26] = test system: Rattus norvegicus; test: Antihypertensive activity in DOCA/saline rat dosed at 50 mg/kg, administered perorally expressed as percent rise in heart rate after 2 h; NS is not significant,; type: functional, organism-based; parameters: dose 50 mg/kg
How it was run: as §1

[27] = test system: Rattus norvegicus; test: Antihypertensive activity in DOCA/saline rat dosed at 10mg/kg, administered perorally expressed as percent rise in heart rate after 2 h; type: functional
How it was run: as §1

[28] = test system: Rattus norvegicus; test: Antihypertensive activity in DOCA/saline rat dosed at 10 mg/kg, administered perorally expressed as percent rise in heart rate after 6 h; NS is not significant; type: functional, organism-based; parameters: dose 10 mg/kg
How it was run: as §1

[29] = test system: Rattus norvegicus; test: Antihypertensive activity in DOCA/saline rat dosed at 25 mg/kg, po administered perorally expressed as percent rise in heart rate after 2 h; NS is not significant; type: functional, organism-based; parameters: dose 25 mg/kg
How it was run: as §1

[30] = test system: Rattus norvegicus; test: Antihypertensive activity in DOCA/saline rat dosed at 25 mg/kg, po administered perorally expressed as percent rise in heart rate after 6 h; NS is not significant; type: functional, organism-based; parameters: dose 25 mg/kg
How it was run: as §1

[31] = test system: Rattus norvegicus; test: as §2; type: functional, organism-based; parameters: dose 50 mg/kg; remark: listed apart in the source
How it was run: as §1

[32] = test system: Rattus norvegicus; test: Antihypertensive activity in DOCA/saline rat dosed at 10 mg/kg, administered perorally expressed as percent fall in blood pressure after 2 h; NS is not significant; type: functional, organism-based; parameters: dose 10 mg/kg
How it was run: as §1

[33] = test system: Rattus norvegicus; test: Antihypertensive activity in DOCA/saline rat dosed at 10mg/kg, administered perorally expressed as percent fall in blood pressure after 6 h; NS is not significant; type: functional, organism-based
How it was run: as §1

Row | Compound | Decrease in blood pressure [3] | Decrease in blood pressure [4] | Rise HR [5] | Rise HR [6] | Decrease in blood pressure [7] | Decrease in blood pressure [8] | further results
1 | NNc1nncc2ccccc12 | – | – | – | – | – | – | Decrease in blood pressure [1]: inactive; Rise HR [2]: inactive
2 | O=S(=O)(Nc1ccccc1)N[C@@H]1CCN2CCc3ccccc3[C@@H]2C1 | inactive | inactive | inactive | inactive | – | – | –
3 | CCCS(=O)(=O)N[C@@H]1CCN2CCc3ccccc3[C@@H]2C1.Cl | – | – | – | inactive | 28% | 46% | Rise HR [9]: 14%
4 | COc1cc2c(cc1OC)[C@@H]1C[C@H](NS(N)(=O)=O)CCN1CC2.Cl | – | inactive | inactive | inactive | 22% | – | –
5 | CNS(=O)(=O)N[C@@H]1CCN2CCc3ccccc3[C@@H]2C1.Cl | – | – | – | inactive | 35% | 18% | Rise HR [9]: 23%
6 | CN(C)S(=O)(=O)N[C@@H]1CCN2CCc3ccccc3[C@@H]2C1.Cl | – | – | inactive | inactive | 45% | 31% | –
7 | CCN(CC)S(=O)(=O)N[C@@H]1CCN2CCc3ccccc3[C@@H]2C1.Cl | – | inactive | inactive | inactive | 29% | – | –
8 | O=S(=O)(N[C@@H]1CCN2CCc3ccccc3[C@@H]2C1)c1ccccc1 | inactive | inactive | inactive | inactive | – | – | –
9 | CN([C@@H]1CCN2CCc3ccccc3[C@@H]2C1)S(C)(=O)=O | inactive | inactive | inactive | inactive | – | – | –
10 | CCCS(=O)(=O)N(C)[C@@H]1CCN2CCc3ccccc3[C@@H]2C1.Cl | – | inactive | – | – | 38% | – | Decrease in blood pressure [10]: inactive; Decrease in blood pressure [11]: inactive; Rise HR [12]: inactive; Rise HR [13]: inactive; Rise HR [14]: 21%; Rise HR [15]: 15%
11 | CCS(=O)(=O)N(C)[C@@H]1CCN2CCc3ccccc3[C@@H]2C1.Cl | – | – | – | – | – | – | Decrease in blood pressure [10]: inactive; Decrease in blood pressure [16]: 36%; Rise HR [12]: inactive; Rise HR [13]: inactive
12 | Cl.O=S(=O)(N[C@H]1CCN2CCc3ccccc3[C@@H]2C1)c1ccccc1 | inactive | – | inactive | inactive | – | 18% | –
13 | Cc1ccc(N(CC2=NCCN2)c2cccc(O)c2)cc1 [PHENTOLAMINE] | – | – | – | – | – | – | Decrease in blood pressure [17]: 36%; Decrease in blood pressure [18]: inactive; Rise HR [19]: inactive; Rise HR [20]: 23%
14 | CS(=O)(=O)N[C@H]1CCN2CCc3ccccc3[C@@H]2C1 | inactive | inactive | – | – | – | – | Rise HR [21]: inactive; Rise HR [22]: inactive
15 | Cl.O=S(=O)(N[C@@H]1CCN2CCc3ccccc3[C@@H]2C1)N1CCCC1 | inactive | inactive | – | inactive | – | – | Rise HR [9]: 22%
16 | CS(=O)(=O)N[C@@H]1CCN2CCc3ccccc3[C@@H]2C1.Cl | – | – | – | – | 53% | 68% | Decrease in blood pressure [23]: 28%; Decrease in blood pressure [24]: inactive; Decrease in blood pressure [16]: 50%; Decrease in blood pressure [25]: 50%; Increase in heart rate [26]: Not significant; Rise HR [27]: 39%; Rise HR [28]: inactive; Rise HR [13]: inactive; Rise HR [29]: inactive; Increase in heart rate [6]: inactive
17 | CCS(=O)(=O)N[C@H]1CCN2CCc3ccccc3[C@@H]2C1 | inactive | inactive | inactive | inactive | – | – | –
18 | COc1cc2c(cc1OC)[C@@H]1C[C@H](NS(C)(=O)=O)CCN1CC2.Cl | – | – | – | inactive | 44% | 35% | Rise HR [9]: 16%
19 | CS(=O)(=O)N[C@@H]1CCN2CCc3ccc(Cl)cc3[C@@H]2C1 | inactive | inactive | inactive | inactive | – | – | –
20 | CCS(=O)(=O)N[C@@H]1CCN2CCc3ccccc3[C@@H]2C1.Cl | – | – | inactive | – | – | 43% | Decrease in blood pressure [10]: inactive; Decrease in blood pressure [16]: 42%; Decrease in blood pressure ([7]; 50 mg/kg): 56% and 37%; Rise HR [12]: inactive; Rise HR [30]: inactive; Rise HR [31]: inactive; Rise HR [14]: 22%; Rise HR [22]: inactive
21 | Cl.NS(=O)(=O)N[C@@H]1CCN2CCc3ccccc3[C@@H]2C1 | – | – | – | inactive | 48% | 50% | Decrease in blood pressure [32]: inactive; Rise HR [27]: 24%; Rise HR [28]: inactive; Rise HR [9]: 24%; Decrease in blood pressure [33]: inactive
